LMPTP inh: LMPTP (human) inhibition; recombinant LMPTP-A, OMFP fluorogenic substrate, fluorescence intensity; inhibition, % at 20 µM; P24666; hit rate 0.22% among 360,000;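 active = compounds that cut the enzyme signal by at least half of the control window in the single-dose screen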;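 also: plate controls were DMSO wells with enzyme plus substrate for no effect and substrate without enzyme for full effect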
Target sequence (P24666 whole entry, looked up): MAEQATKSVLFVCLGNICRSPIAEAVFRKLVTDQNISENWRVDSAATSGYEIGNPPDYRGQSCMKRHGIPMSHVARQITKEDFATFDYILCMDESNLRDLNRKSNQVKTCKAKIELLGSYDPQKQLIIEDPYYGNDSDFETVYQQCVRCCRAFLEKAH
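Test system: LMPTP-A phosphatase enzyme. Amount: LMPTP-A at 0.625 nM final in the reaction. Reagent: OMFP substrate, 400 µM final. Times: 50 min at room temperature. Signal: endpoint fluorescence intensity from OMFP dephosphorylation. Read-out basis: % inhibition. Benchmarks: no-enzyme and uninhibited controls.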
CSN inh: inhibitors of human CSN-mediated cullin deneddylation; Q92905; Purified CSN, SCF-Nedd8-OG deneddylation, fluorescence polarization; inhibition, % at 12.5 µM; hit rate 0.38% among 360,000;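 active = pattern-corrected inhibition above about 35%, with an unprinted fluorescence ratio check between 0.5 and 1.5, limit read from the data, passing the limit was not always enough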;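 also: 0% = enzyme with substrate and 100% = substrate without enzyme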
Target sequence (Q92905 whole entry, looked up, one chain of several): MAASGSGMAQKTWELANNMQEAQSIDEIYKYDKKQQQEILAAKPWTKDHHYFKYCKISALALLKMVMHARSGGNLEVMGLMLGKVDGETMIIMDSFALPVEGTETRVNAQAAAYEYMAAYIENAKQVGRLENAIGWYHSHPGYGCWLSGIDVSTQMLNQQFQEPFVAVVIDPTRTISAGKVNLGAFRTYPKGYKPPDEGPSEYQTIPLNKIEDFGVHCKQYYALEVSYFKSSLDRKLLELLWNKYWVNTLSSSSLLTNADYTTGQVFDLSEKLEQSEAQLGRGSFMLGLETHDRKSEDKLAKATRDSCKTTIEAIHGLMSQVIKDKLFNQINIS
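Material: purified human Csn5 enzyme expressed in HEK293T cells / Medium: Tris buffer pH 7.5, NaCl, DTT, Tween-20, trehalose, ovalbumin / Compound dosing: 12.5 µM single point / Schedule: 90 min incubation of compound, enzyme and substrate at room temperature / Signal: fluorescence polarization of the substrate / Control set: no-enzyme wells high, enzyme-with-substrate wells low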
STEP inh: blocks human striatal-enriched tyrosine phosphatase. recombinant STEP, OMFP fluorogenic substrate, fluorescence. inhibition, % at 20 µM. hit rate 0.25% among 360,000. AID 588621;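 active = inhibition at 20 µM, scaled per plate between control wells, above about 37%, limit read from the data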;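 also: 0% = DMSO with enzyme and substrate and 100% = substrate only without enzyme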
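Material: STEP (striatal-enriched tyrosine phosphatase) enzyme, cell-free | Medium: 50 mM Bis-Tris pH 6.0 with 2.5 mM DTT and 0.005% Tween 20 | Read-out: Percent inhibition scaled to no-enzyme and uninhibited-enzyme controls, plate-pattern corrected | Signal: Fluorescence read at 480 nm ex / 540 nm em | Times: 20 min reaction, room temperature, in the dark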
Scp-1 inhibitor: inhibitors of human Scp-1 phosphatase; Q9GZU7; Recombinant Scp1, phosphopeptide, malachite green phosphate absorbance; inhibition, % at 20 µM; hit rate 0.88% among 340,000;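 active = inhibition above about 50% at 20 µM, limit read from the data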;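 also: plate controls were DMSO wells with enzyme for no effect and wells lacking enzyme for full effect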
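Test system – truncated SCP-1 phosphatase (76-261aa) · Reagent – Phosphorylated 17-residue peptide substrate · Incubation – 45 min room-temperature reaction, 5 min colour, 30 min stabiliser · Detection – colorimetric phosphate reagent with accelerator and stabiliser, absorbance at 630 nm · Measure – % inhibition at 20 µM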
SUMO1 PPI mod: modulators of human SUMO1-mediated protein-protein interactions | SUMO1 binding to a labelled peptide, TR-FRET, 1 h | P63165 | inhibition, % at 20 µM | hit rate 0.33% among 360,000 | AID 602429; in the data active = inhibition above about 37%
Target sequence (P63165 whole entry, looked up): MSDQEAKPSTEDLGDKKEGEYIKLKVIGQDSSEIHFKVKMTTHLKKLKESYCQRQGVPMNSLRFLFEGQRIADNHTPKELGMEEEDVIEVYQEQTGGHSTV
DNMT1 block: blocks human DNA methyltransferase DNMT1. AID 588458. DNMT1 molecular beacon, Hinp1I cleavage, fluorescence. P26358. inhibition (reported as % activation of signal), % at 10 µM. hit rate 0.83% among 360,000; in the data active = inhibition above about 50%
Scp-1 conf: Scp-1 (human) inhibition, single-dose confirmed; shares compounds with Scp-1 inhibitor; recombinant SCP-1 catalytic domain, phosphate release, malachite green absorbance; inhibition, % at 20 µM; hit rate 61% among 2,500; AID 540281;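 also: plate controls were DMSO with enzyme for no effect and buffer wells lacking enzyme for full effect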
Scp-1 MG ctr: interferes with malachite green readout, flagging false Scp-1 hits; shares compounds with Scp-1 inhibitor; Colorimetric interference counterscreen, malachite green absorbance 630 nm; apparent inhibition (interference), % at 20 µM; 2,500 tested, under 10 active;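 also: compounds added after enzyme reaction finished so only phosphate colour detection is probed; plate controls were DMSO wells with completed Scp-1 reaction for no effect and substrate wells lacking enzyme for full effect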
Scp1 DSF: validation of human Scp-1 inhibitors by thermal shift binding; shares compounds with Scp-1 inhibitor; Recombinant SCP1, Sypro Orange thermal shift Tm; thermal shift relative to vanadate control, % at 40 µM; hit rate 25% among 1,500;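 active = substances whose mean melting-temperature shift, as a percentage of the reference inhibitor's shift, reaches about 5.3%, limit read from the data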;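 also: 0% = Tm of DMSO wells and 100% = Tm with sodium orthovanadate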
Starred values were filed as active, the others as inactive; · = no result shown. Hits are enriched below; roughly 1.9% of the tested compounds scored in any of these assays.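 The calls were made as follows, unless noted: active = inhibition of at least 30% at 20 µM; inactive = the rest.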

SMILES	LMPTP inh	CSN inh	STEP inh	Scp-1 inhibitor	SUMO1 PPI mod	DNMT1 block	Scp-1 conf	Scp-1 MG ctr	others
Cc1ccsc1C1NC(=O)c2c(sc3c2CCN(C)C3)N1 (stereo not drawn)	-3	18	-11	-14	-19	0	·	·
COc1ccc(CNC(=O)CCCn2c(=S)[nH]c3cc4c(cc3c2=O)OCO4)cc1	0	1	8	-5	-29	2	·	·
COc1ccc(/C=C(\NC(=O)c2ccccc2)C(=O)OC[C@@H]2CCC[N+]3(C)CCCCC23)cc1OC (stereo partly drawn)	-1	4	-1	102*	-8	1	89*	-11	Scp1 DSF=-16
COc1ccc(S(=O)(=O)N(C)CC(=O)NCc2ccco2)cc1OC	0	4	2	30	3	6	·	·
CN(C)C(CNC(=O)C1CCN(S(=O)(=O)c2cccc(C(F)(F)F)c2)CC1)c1ccccc1 (stereo not drawn)	-9	-3	-1	-8	-8	0	·	·
O=Cc1ccc(OCc2cccc(C(F)(F)F)c2)cc1O	3	4	8	62*	6	0	-23	-24
Cc1ccc(/C=N/NC(=O)CCCOc2ccc(Cl)cc2Cl)cc1[N+](=O)[O-]	9	14	5	58*	0	17	38*	-11	Scp1 DSF=5
COc1ccc(NC(=O)c2cc3c(COC(C)=O)cnc(C)c3oc2=Nc2cccc(C(=O)O)c2)c(OC)c1	19	-3	98*	89*	12	36	64*	-14	Scp1 DSF=5
CCNc1c2c3c(cccc3n(C)c1=O)C(=O)c1ccccc1-2	·	·	·	-9	·	·	·	·
COc1ncnc2c1ncn2CCCN[C@H](C)c1cccc2ccccc12	-1	2	-3	·	-1	6	·	·
Cc1cc(C)c(NC(=O)COC(=O)c2ccc([N+](=O)[O-])s2)c(C)c1	-1	3	-4	-5	5	-12	·	·
CCCOC(=O)c1ccc(NC(=O)C(CC)CC)cc1	-1	-20	0	-5	-2	2	·	·
CC(=O)OCC[n+]1c(C)n(-c2ccccc2)c2ccc(Cl)cc21	-2	5	-1	90*	-3	2	-9	-13
Cc1ccc(NC(=O)Cn2nnc(C(=O)NCCc3ccccc3)c2N)c(C)c1	41	55*	-2	18	3	53*	·	·
CC(=O)N=c1c(C#N)cc2c(=O)n3cccc(C)c3nc2n1Cc1ccco1	3	6	17	70*	20	49	25	-19
Cc1[nH]c2ccccc2c1/C=C/c1cc[n+](C)cc1	6	130	-4	34	-85	8	·	·
O=C(O)c1ccc(COc2ccc3c4c(c(=O)oc3c2)CCC4)o1	-2	2	12	50*	1	44	45*	-6	Scp1 DSF=-4
O=C(Nc1nc2ccccc2s1)c1ccc(Cl)s1	-1	-2	-2	-12	2	0	·	·
Cc1nc(SCCOc2ccccc2F)[nH]c(=O)c1Cc1ccccc1	4	13	0	2	2	-9	·	·
Cc1ccc(NC(=O)N/C=C/c2ccco2)c(C)c1	25	8	2	9	0	29	·	·
CC(=O)c1sc2nc(CSc3nnnn3-c3ccccc3)[nH]c(=O)c2c1C	26	46*	-2	33	3	25	·	·
Cc1cc(=O)oc2cc(OCc3ccc(C(=O)OCC(=O)N(C)C4CCS(=O)(=O)C4)cc3)ccc12 (stereo not drawn)	0	2	-4	-11	2	1	·	·
O=C1NC[C@H](c2ccccc2)N(CCc2cccc3ccccc23)C1=O	1	6	5	0	5	8	·	·
COc1ccccc1CNc1nc(NCc2ccccc2OC)c2sccc2n1	23	0	1	·	-6	-12	·	·
CC(C)(C)C1CCC(OCC(O)CN2CCCC2)CC1 (stereo not drawn)	-1	-3	3	-9	0	0	·	·
SMILES	LMPTP inh	CSN inh	STEP inh	Scp-1 inhibitor	SUMO1 PPI mod	DNMT1 block	Scp-1 conf	Scp-1 MG ctr	others
CS(=O)(=O)NCCSCc1ccco1	0	7	-2	98*	0	13	64*	-15	Scp1 DSF=-5
CCc1nc2ccccc2c(NC(=O)CN2CC(C)CC(C)C2)c1C (stereo not drawn)	1	1	-2	-2	-4	0	·	·
O=C(O)c1cccc(N2C(=O)c3cccc4cccc(c34)C2=O)c1	-2	2	0	8	-28	4	·	·
O=C(O)CCN1C(=O)/C(=C2\C(=O)N(Cc3ccc(F)cc3)c3ccccc32)SC1=S	82*	7	93*	88*	14	4	61*	-17	Scp1 DSF=8.8*
O=C(NCCNCc1ccccc1)c1ccco1	22	21	10	70*	-7	68*	49*	-18	Scp1 DSF=9.6*
CCc1ccc(C(O)c2ncc(-c3ccccc3C(F)(F)F)[nH]2)cc1 (stereo not drawn)	0	0	-2	·	-1	2	·	·
Cc1ccccc1NC(=O)C1c2cccc[n+]2CC(=O)N1c1c(C)cccc1C (stereo not drawn)	-1	8	3	89*	-2	-14	91*	-9	Scp1 DSF=0
COc1ccc(-c2csc(NC(=S)NC(=O)c3cccs3)n2)cc1Br	2	1	-1	-13	-1	-3	·	·
Cc1ccc(C(=O)ONc2ccc(N=O)cc2)cc1	0	1	2	-7	20	4	·	·
NC(=O)c1c(NC(=O)C2CC=CCC2C(=O)O)sc2c1CCCCC2 (stereo not drawn)	1	1	38	58*	28	20	71*	-2	Scp1 DSF=0
C=CCn1c(SCc2nc3sc(C(=O)O)c(C)c3c(=O)[nH]2)nnc1-c1ccc(C(C)(C)C)cc1	1	18	8	69*	16	11	55*	-14	Scp1 DSF=1
Cc1ccc(S(=O)(=O)CCC(=O)N2CCN(c3ccc([N+](=O)[O-])cc3)CC2)cc1	1	2	2	59*	-32	-1	0	-8
CN1CCN(C(=O)c2cc3c(n(-c4ccccc4)c2=O)CC(C)(C)CC3=O)CC1	-1	0	0	2	12	4	·	·

From PubChem
